From ChEMBL document CHEMBL1122440, “2'-O-nitro-1-beta-D-arabinofuranosylcytosine. A new derivative of 1-beta-D-arabinofuranosylcytosine that resists enzymatic deamination and has antileukemic activity” (J Med Chem, 1983)

Tests used:
L1210 [1] = test: Antileukemic activity against L1210 leukemia cells in female B6D2F1/J mice at 34 mg/kg dose (post inoculation life span, days); type: functional, Mus musculus
Method in brief: (§1)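 Female B6D2F1/J mice (about 20 g) inoculated ip on day 0 with ascites fluid containing 10^6 L1210 cells. Starting 24 h later, hydrochloride salt given ip daily for 7 consecutive days in water (neutralized with 1 N NaOH when necessary), 0.01 mL/g body weight. Five mice per dose. Life span reported as mean ± 1 SD. Increased life span calculated as (T/C - 1) × 100 against untreated controls.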

L1210 [2] = test: Antileukemic activity against L1210 leukemia cells in female B6D2F1/J mice at 156 mg/kg dose (post inoculation life span, days); type: functional, Mus musculus; method in brief: as §1
L1210 [3] = test: Antileukemic activity against L1210 leukemia cells in female B6D2F1/J mice at 208 mg/kg dose (post inoculation life span, days); type: functional, Mus musculus; method in brief: as §1
L1210 [4] = test: Antileukemic activity against L1210 leukemia cells in female B6D2F1/J mice at 156 mg/kg dose(Mean increased life span, calculated as (T/C-1)X100); type: functional, Mus musculus; method in brief: as §1
L1210 [5] = test: Antileukemic activity against L1210 leukemia cells in female B6D2F1/J mice at 93 mg/kg dose(Mean increased life span, calculated as (T/C-1)X100); type: functional, Mus musculus; method in brief: as §1
CCRF-CEM = test: Cytotoxicity against CCRF-CEM human leukemic lymphoblastoid cell lines; type: functional, cell-based
L1210 [6] = test: Antileukemic activity against L1210 leukemia cells in female B6D2F1/J mice at 93 mg/kg dose (post inoculation life span, days); type: functional, Mus musculus; method in brief: as §1
L1210 [7] = test: Antileukemic activity against L1210 leukemia cells in female B6D2F1/J mice at 56 mg/kg dose (post inoculation life span, days); type: functional, Mus musculus; method in brief: as §1
CCRF-CEM/ara-C = test: Cytotoxicity against CCRF-CEM/ara-C human leukemic lymphoblastoid cell lines; type: functional, cell-based
Method in brief: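 Ara-C-resistant subline of CCRF-CEM human leukemic lymphoblasts, deficient in deoxycytidine kinase activity. Growth inhibition measured in culture.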

MOLT-4 = test: Cytotoxicity against MOLT-4 human leukemic lymphoblastoid cell lines; type: functional, cell-based
L1210 [8] = test: Antileukemic activity against L1210 leukemia cells in female B6D2F1/J mice at 34 mg/kg dose(Mean increased life span, calculated as (T/C-1)X100); type: functional, Mus musculus; method in brief: as §1
RPMI 6410 = test: Cytotoxicity against RPMI-6410 human leukemic lymphoblastoid cell lines; type: functional, cell-based
L1210 [9] = test: Antileukemic activity against L1210 leukemia cells in female B6D2F1/J mice at 56 mg/kg dose(Mean increased life span, calculated as (T/C-1)[…]); type: functional, Mus musculus; method in brief: as §1
L1210 [10] = test: Antileukemic activity against L1210 leukemia cells in female B6D2F1/J mice at 208 mg/kg dose(Mean increased life span, calculated as […]; type: functional, Mus musculus; method in brief: as §1
L1210 [11] = test: Antileukemic activity against L1210 leukemia cells in female B6D2F1/J mice at 208 mg/kg dose(Mean increased life span, calculated as (T/C-1)X100); type: functional, Mus musculus; method in brief: as §1
L1210 [12] = test: Antileukemic activity against L1210 leukemia cells in female B6D2F1/J mice at 56 mg/kg dose(Mean increased life span, calculated as (T/C-1)X100); type: functional, Mus musculus; method in brief: as §1

| SMILES | Life span (L1210 [1]) [days] | Life span (L1210 [2]) [days] | Life span (L1210 [3]) [days] | Mean increased life span (L1210 [4]) [%] | Mean increased life span (L1210 [5]) [%] | IC50 (CCRF-CEM) [µM] | Life span (L1210 [6]) [days] | Life span (L1210 [7]) [days] | IC50 (CCRF-CEM/ara-C) [µM] | IC50 (MOLT-4) [µM] | Mean increased life span (L1210 [8]) [%] | IC50 (RPMI 6410) [µM] | Mean increased life span (L1210 [9]) [%] | Mean increased life span (L1210 [10]) [%] | Mean increased life span (L1210 [11]) [%] | Mean increased life span (L1210 [12]) [%] |
| --- | --- | --- | --- | --- | --- | --- | --- | --- | --- | --- | --- | --- | --- | --- | --- | --- |
| Nc1ccn([C@@H]2O[C@H](CO)[C@@H](O)[C@@H]2O[N+](=O)[O-])c(=O)n1 | 7.4 | 13.8 | 16.6 | 118 | 71 | 0.6 | 10.8 | 10.4 | 1000 | 0.4 | 17 | 6 | 64 | 162 | – | – |
| Nc1ccn([C@@H]2O[C@H](CO)[C@@H](O)[C@@H]2O)c(=O)n1 [CYTARABINE] | 12.8 | 16.25 | 16.6 | 157 | 128 | 0.02 | 14 | 13 | 100 | 0.01 | 102 | 0.06 | – | – | 162 | 105 |
